PostGolgi ctrl: inhibits growth of the yeast control strain; efflux-deficient yeast background strain, growth absorbance A615, 16 h; inhibition, % at 10 µM; actives 5% (n = 98,000)
HePTP inh: human HePTP phosphatase inhibition; P35236; recombinant HePTP phosphatase activity, OD absorbance; inhibition, % at 20 µM; actives 0.64% (n = 110,000); in the data active = inhibition above about 50%;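 also: plate controls were vehicle for no effect and reference inhibitor for full effect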
Target sequence (P35236 whole entry, looked up): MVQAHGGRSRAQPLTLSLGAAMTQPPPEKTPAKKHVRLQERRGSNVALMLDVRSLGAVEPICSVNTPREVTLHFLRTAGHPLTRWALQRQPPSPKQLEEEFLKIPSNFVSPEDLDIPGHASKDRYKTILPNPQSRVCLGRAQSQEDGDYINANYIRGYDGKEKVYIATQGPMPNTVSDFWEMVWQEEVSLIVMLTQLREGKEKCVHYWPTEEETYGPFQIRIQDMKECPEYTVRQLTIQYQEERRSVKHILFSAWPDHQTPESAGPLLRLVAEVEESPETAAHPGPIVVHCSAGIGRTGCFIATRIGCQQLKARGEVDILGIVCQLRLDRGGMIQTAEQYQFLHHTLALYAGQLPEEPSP
Ecoli tolC: growth inhibitors of E. coli BW25113 tolC mutant. AID 573. growth inhibition, % at 10 µM (by protocol). actives 2.2% (n = 65,000). OD615;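 active = growth inhibition at or above a cutoff equal to the mean over every tested compound plus 3 SD, cut at about 60% in these data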;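 also: growth measured after 20 h incubation at 37 °C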
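Material: E. coli BW25113 ΔtolC::kan, tolC deletion mutant strain. Measure: percent growth inhibition. Schedule: 37 °C, 20 h exposure. Doses: single-point testing at 10 µM. Signal: A615 absorbance measurement. Buffer or medium: kanamycin-containing LB broth (50 µg/mL).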
PLAP act: activators of human placental alkaline phosphatase; P05187; purified PLAP enzyme, luminescent substrate read-out; hits give high values; activation fold at 20 µM; actives 1.2% (n = 96,000); AID 696; in the data active = activation fold above about 2
E coli WT exp: growth inhibitors of E. coli BW25113 wild type. OD600 absorbance. actives 0.15% (n = 98,000). growth inhibition, % at 100 µM;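 active = growth inhibition above about 50% at one test dose, limit read from the data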;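 also: growth measured after 20 h incubation at 37 °C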
PostGolgi yeast: growth inhibition of a yeast mutant, post-Golgi transport screen. inhibition, % at 10 µM. actives 0.9% (n = 98,000). post-Golgi transport phenotypic cell assay;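 also: yeast cells grown in 1536-well plates; yeast grown about 18 h at 30C before absorbance read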
* = called active by the depositor; / = not tested or not shown. Compounds with a hit are over-represented: about 5.5% of the library has one in this group of screens. Rule as the data show it, unless noted: active = inhibition above about 30%; inactive = the rest.

SMILES | PostGolgi ctrl | HePTP inh | Ecoli tolC | PLAP act | E coli WT exp | PostGolgi yeast
Cc1cc(N2CCN(C(=O)c3ccco3)CC2)n2nc(C)nc2n1 | / | -4.1 | -4.0 | / | / | /
Cc1ccccc1OCC(=O)Nc1ccc(Nc2ccccc2)cc1 | / | -1.0 | / | / | / | /
CC1=C(C(=O)OC2CCCCCC2)C(c2ccc(C)o2)C2=C(CCCC2=O)N1 (stereo unspecified) | 14.7 | 2.5 | 100.0* | / | -7.0 | -0.3
O=C1C=C(Nc2ccc(Cl)cc2)CC(c2ccc(Cl)cc2)C1 (stereo unspecified) | 52.3* | / | / | / | -5.0 | 7.7
O=C(COC(=O)c1ccccc1NC(=O)c1ccccc1)c1ccc(Br)cc1 | / | 12.7 | / | / | / | /
CCn1c(SCC(=O)NCc2cccs2)nnc1-c1ccncc1 | 14.6 | 6.1 | -7.2 | 0.9 | -4.0 | 6.4
CCOC(=O)C1CCCN(c2cc(C)nc3cc(-c4ccc(F)cc4)nn23)C1 (stereo unspecified) | 42.4* | 9.8 | 54.9 | 1.6 | -5.0 | 0.3
COC(=O)c1ccccc1NC(=S)NC(=O)COc1ccccc1Cl | 31.4* | / | / | 1 | -2.0 | -1.4
O=C(/C=C/c1c(Cl)cccc1Cl)Nc1ccncc1 | 92.0* | / | / | 0.9 | -5.0 | 51.5*
CC1=NNC(=O)C1CC(=O)N/N=C/c1cccc(O)c1 (stereo unspecified) | / | 6.3 | / | / | / | /
Cc1cc(C)c2c(=O)[nH]c(=O)n(Cc3ccccc3)c2n1 | 43.4* | 4.1 | 1.0 | 1 | -5.0 | 7.7
COc1cccc(=O)c2c(C)n(-c3cc(C)cc(C)c3)c(C)c12 | 46.8* | / | / | 1.3 | -10.0 | 19.6
COc1ccc2[nH]c(=O)c(C(c3nnnn3CC3CCCO3)N3CCc4ccccc4C3)cc2c1 (stereo unspecified) | 37.6* | 2.1 | 12.4 | 1.6 | -1.0 | -19.4
Cc1cc(C)nc(NS(=O)(=O)c2ccc(NC(=O)CSc3nc(C)cc(C)n3)cc2)n1 | / | 1.7 | / | / | / | /
Cc1nc2c(C#N)c(C)[nH]n2c(=O)c1Cc1ccccc1 | 37.3* | / | / | 1.2 | -14.0 | 9.9
COc1ccc(Nc2nc(N3CCCC3)c3ccccc3n2)cc1 | 7.0 | 10.4 | 76.2* | 1.2 | 20.0 | -0.5
Cc1cc(-c2ccco2)c(C#N)c2nc3ccccc3n12 | 83.2* | 3.2 | 81.0* | 1 | -12.0 | 25.4
COCCNC(=O)c1ccc2c(=O)n(Cc3ccco3)c(SCC(=O)NC3CCCC3)nc2c1 | 12.0 | / | / | 2.2* | -6.0 | 3.1
CC1(C)CC(=O)C(C=NCC2CCNCC2)=C(O)C1 | 11.9 | -0.9 | -16.4 | 0.9 | -5.0 | 23.7
Cc1cc(C)c2nc3s/c(=C/c4cccn4-c4ccc([N+](=O)[O-])cc4)c(=O)n3c2c1 | / | 84.7* | / | / | / | /
O=C1NC(=O)/C(=C\c2ccc(Br)cc2)S1 | / | 0.5 | / | / | / | /
CCN(CC)COc1ccc2occ(C(=O)c3cc(OC)ccc3OC)c2c1 | / | -2.2 | / | / | / | /
Cc1ccc(N2C(=O)[C@@H]3C(c4ccc(F)cc4)=NO[C@@H]3C2=O)cc1 | -2.6 | 6.8 | -29.8 | 1 | 1.0 | 27.9
O=C(c1cc2ccccc2oc1=O)N(Cc1cccs1)C1CCS(=O)(=O)C1 (stereo unspecified) | 6.9 | -4.3 | -13.9 | 1.1 | -4.0 | 4.4
Cc1c(Cl)cccc1N=C1NC(=O)/C(=C/c2cccc(O)c2)S1 | / | 6.3 | / | / | / | /
SMILES | PostGolgi ctrl | HePTP inh | Ecoli tolC | PLAP act | E coli WT exp | PostGolgi yeast
Cn1c(=O)[nH]c(=O)c2c1nc(CN1CCN(c3cccc(Cl)c3)CC1)n2Cc1ccccc1Cl | 51.4* | 1.7 | 20.8 | 1.6 | -2.0 | 8.4
CCCCOc1c(Cl)cc(CNC(C)(C)CO)cc1OCC | 1.9 | 4.8 | -0.7 | 1.6 | 10.0 | 2.7
C=CCOc1ccc(/C=C2\C(=O)N(CCCOC)C(C)=C2C(=O)OC)cc1OC | / | 4.5 | / | / | / | /
N#Cc1nc(COc2ccccc2)oc1NCCCn1ccnc1 | 2.1 | 8.7 | 1.9 | 1.5 | 4.0 | -2.0
COc1ccccc1OCc1nnc(SCC(=O)c2cc(Cl)ccc2OC)o1 | 32.0* | 3.7 | 22.6 | 1.1 | -7.0 | 9.8
COc1cc(C)ccc1OCCOCCOc1ccccc1Br | 42.4* | / | / | 0.9 | 7.0 | -1.1
COc1cc(NC(=O)c2ccc(Br)o2)ccc1NC(=O)c1ccco1 | / | -3.8 | / | / | / | /
Cc1ccc2c(c1)c1ncnc(N3CCN(c4ccccc4)CC3)c1n2C | 52.6* | -4.8 | 64.2* | 1 | -8.0 | 17.4
Cc1nc2ccccc2c2oc(C(=O)N3CCN(C(=O)c4ccco4)CC3)cc12 | -2.3 | 7.7 | 8.9 | 1.5 | 8.0 | -3.5
c1cnc(Nc2nc(-c3cccnc3)cs2)nc1 | / | 1.9 | / | / | / | /
Cc1ccc(C(=O)c2c(C)oc3c2C(=O)C(=O)c2ccccc2-3)cc1 | -5.5 | / | / | 1 | -4.0 | 28.8
Cc1ccc(S(=O)(=O)Nc2cccc(-c3csc(-c4ccccc4)n3)c2)cc1[N+](=O)[O-] | / | 7.0 | / | / | / | /
CCN(CC)Cc1nc2c(c(=O)[nH]1)C1(CCCC1)Cc1ccccc1-2 | 15.2 | / | / | 1.5 | 14.0 | -1.8
CC(=O)NC(=O)c1ccccc1OCC(=O)c1ccc(Br)cc1 | / | 54.9* | / | / | / | /
CC1(C)CC1(C#Cc1ccccc1)C(=O)O (stereo unspecified) | / | 2.2 | / | / | / | /
CCC(C)(C)n1nnnc1C(c1cc2ccc(OC)cc2[nH]c1=O)N1CCc2ccccc21 (stereo unspecified) | 40.2* | 0.8 | 50.9 | 1.5 | -14.0 | -0.8
COc1cc(-c2nc3cnccn3c2Nc2ccc(C)cc2)ccc1O | 34.2* | / | / | 1.6 | -4.0 | -7.5
CCn1c(SC)nnc1-c1sc2cc(Cl)ccc2c1Cl | 69.8* | 8.2 | 76.6* | 1.1 | -7.0 | -3.1
Cc1c(NC(=O)C(C)Oc2ccc(Cl)cc2Cl)c(=O)n(-c2ccccc2)n1C (stereo unspecified) | / | -2.1 | / | / | / | /
Cc1nn(Cc2cccc(C(=O)NC(C)c3ccc(C(C)(C)C)cc3)c2)c(C)c1[N+](=O)[O-] (stereo unspecified) | 2.5 | / | / | 1.8 | -10.0 | 50.8*
Cc1cc(Cl)cc(Cl)c1OCCOCCN1CCN(C)CC1 | / | -7.7 | / | / | / | /
CC(C)=CC(=O)OCC(=O)Nc1nc(C)c(Cl)cc1Cl | -4.2 | 2.3 | -4.3 | 1.1 | -3.0 | -0.8
CCc1ccc(-n2c(O)cnc2Nc2nc(C)cc(C)n2)cc1 | -1.4 | 2.8 | 3.7 | 2.7* | 6.0 | -5.2
CCCCOC(=O)c1ccc(NC(=O)CSc2ccccn2)cc1 | / | 0.1 | / | / | / | /
CC(C)(C)c1nc(Cc2ccc([N+](=O)[O-])cc2)no1 | / | -14.4 | / | / | / | /
SMILES | PostGolgi ctrl | HePTP inh | Ecoli tolC | PLAP act | E coli WT exp | PostGolgi yeast
O=C1C(Cl)=C(N2CCOCC2)C(=O)C(Cl)=C1/C=C/N1CCOCC1 | / | 10.0 | / | / | / | /
C=CCC(CC=C)(NC(=O)/C=C/c1cccc([N+](=O)[O-])c1)c1ccccc1 | / | 1.2 | / | / | / | /
C=CCc1c(C)nc(SCc2nc3ccccc3c(=O)[nH]2)[nH]c1=O | 4.9 | 1.4 | 100.0* | 1.4 | 5.0 | -2.8
c1n[nH]c(SCCCCSc2ncn[nH]2)n1 | 1.8 | 10.5 | -23.5 | 2.6* | 8.0 | -4.1
Cc1cc(C)nc(NC(=NCCc2c[nH]c3ccccc23)NC(=O)c2ccco2)n1 | 41.8* | 6.8 | 22.1 | 1.6 | -11.0 | 11.2
O=C1c2ccccc2C(=O)N1Cc1nc2ccccc2c(=O)n1Cc1ccccc1 | / | 8.0 | / | / | / | /
O=C(c1ccncc1)N1N=C(c2cccc([N+](=O)[O-])c2)CC1(O)C(F)(F)F (stereo unspecified) | / | -4.4 | / | / | / | /

Screening data: PubChem BioAssay, several laboratories
